55 sequences from the array DNA melting data of Ke et al. (doi:10.1101/2024.01.08.574731) can be followed below.

Series [1] is described as follows: folding enthalpy; higher = less favourable; fluorescence melt of hairpins on a sequencing array, two-state fit. Conditions: sodium 0.088 M. In short, it runs like this: (§1)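 Melting temperature and folding enthalpy were obtained by bootstrapped two-state fitting. Fits used Cy3 fluorescence of library hairpins with annealed Cy3 and quencher oligos on a sequenced MiSeq flow cell, imaged in 50 mM Na-HEPES pH 8.0, 25 mM NaCl in 2.5 °C steps up to 60 °C and normalised to pre-quench Cy3 and control constructs. Four replicates were combined by inverse-variance weighting, and fitted temperatures were raised by 9.35 °C to match UV melts.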

Series [2] is described as follows: melting temperature; fluorescence melt of hairpins on a sequencing array, two-state fit, raised by 9.35 °C to match UV melts. As to conditions: sodium 0.088 M. In short, it runs like this: as §1

Take GATCGGAAACCCGATC ((((((....)))))): in series [1], the folding enthalpy is -34.6 kcal/mol. The Tm in series [2] is 53.9 °C.
Turning to GTTGAGGGAAACCCCAAC ((((.((....)).)))), the folding enthalpy in series [1] is -26.1 kcal/mol. Moreover, the Tm in series [2] came to 43.3 °C.
Turning to GCTAATCGAAAGATAGC (((.(((....)))))), the folding enthalpy in series [1] was -26.4 kcal/mol. Further, in series [2], the Tm came to 44.6 °C.
Take GCTCATGAAAATGAGC ((((((....)))))): in series [1], the folding enthalpy is -38.5 kcal/mol. For the same sequence, the Tm in series [2] was 63.6 °C.
The like results for GAACACGAAAGTGAGTTC ((((((....)))..))) were, in that order, -16.4 kcal/mol and 35.7 °C.
The like results for GACTTCCGAAAGGATGTC (((.(((....))).))) were, in that order, -40.7 kcal/mol and 52.8 °C.
Take GAGTAGGGAAACCTACTC (((((((....))))))): in series [1], the folding enthalpy was -46.6 kcal/mol. Besides, in series [2], the Tm was determined as 57 °C.
The like results for GATCGAACGTCGATC ((((((...)))))) were, in that order, -34.9 kcal/mol and 49.3 °C.
For the sequence GCAAACGAAAGTTGATGC ((((((....)))..))), the folding enthalpy in series [1] was -15.2 kcal/mol. Besides, the Tm in series [2] is 35.9 °C.
For the sequence GCAAGGCGAAAGCTATGC (((..((....))..))), the folding enthalpy in series [1] is -20.8 kcal/mol. Moreover, in series [2], the Tm came out at 42.4 °C.
The like results for GATCCAGAATGGATC ((((((...)))))) were, in that order, -50.9 kcal/mol and 58.1 °C.
The like results for GCAGCCGAAAGGCTTTGC ((((((....)))..))) were, in that order, -10.2 kcal/mol and 42.2 °C.
Turning to AACATGAAAATGTT (((((....))))), in series [1], the folding enthalpy was -14.7 kcal/mol. Also, in series [2], the Tm turned out to be 33.6 °C.
For GACCTCGGAAACGAGATC ((.((((....)))).)), in series [1], the folding enthalpy is -20.3 kcal/mol. For the same sequence, the Tm in series [2] was 40.5 °C.
For GATCTTAATGAAGATC ((((((....)))))), in series [1], the folding enthalpy is -27.5 kcal/mol. Besides, in series [2], the Tm amounted to 39.5 °C.
GCCCGGCGAAAGCGCGGC (((..((....))..))): in series [1], the folding enthalpy was -16.1 kcal/mol. Besides, the Tm in series [2] stood at 61.7 °C.
In the same order, the values of GCCCCGCGAAAGCAGCGC ((.(.((....)).).)) are -14.2 kcal/mol and 39.7 °C.
The like results for GGAGTTGGAAACAACTCC (((((((....))))))) were, in that order, -45.3 kcal/mol and 65.9 °C.
Consider GATCTTCATAAGATC ((((((...)))))), for which the folding enthalpy in series [1] is -28.4 kcal/mol. The Tm in series [2] was found to be 43.4 °C.
In the same order, the values of GCTATGCGAAAGCAAGGC ((..(((....)))..)) are -18.4 kcal/mol and 42.5 °C.
Regarding GGATGTGGAAACACACCC ((.((((....)))).)), the folding enthalpy in series [1] is -27 kcal/mol. Further, in series [2], the Tm came out at 44.3 °C.
GTTACTGGAAACAGTAAC (((((((....))))))): the folding enthalpy in series [1] is -60.8 kcal/mol. Further, the Tm in series [2] turned out to be 54.1 °C.
In the same order, the values of GTCGACGAAAGTCACGAC ((((((....)))..))) are -18.6 kcal/mol and 45.4 °C.
The like results for GTGGCTGCGAAAGCACAC (((..(((....)))))) were, in that order, -11.5 kcal/mol and 47.8 °C.
As for GGCGTTGGAAACAACGTC (.(((((....))))).), in series [1], the folding enthalpy was -25.4 kcal/mol. Besides, the Tm in series [2] came to 57.8 °C.
As to CGATGCGGAAACGCGTCG (((.(((....))).))), in series [1], the folding enthalpy was -47.4 kcal/mol. Moreover, in series [2], the Tm came out at 62.1 °C.
Consider GAGAACCGAAAGGTGCTC (((.(((....))).))), for which the folding enthalpy in series [1] was -34.3 kcal/mol. Further, in series [2], the Tm amounted to 56.5 °C.
GGCCTCACGAAAGTGGCC (((..(((....)))))): the folding enthalpy in series [1] is -21.9 kcal/mol. In series [2], the Tm came out at 53.7 °C.
The like results for GGCACGGGAAACCGCGCC (((.(((....))).))) were, in that order, -44.1 kcal/mol and 63.5 °C.
In the same order, the values of GTGTCGGGAAACTGACAC (((((.(....).))))) are -41.6 kcal/mol and 55 °C.
Take GCCATGGGAAACCGTGGC ((((.((....)).)))): the folding enthalpy in series [1] was -40.6 kcal/mol. The Tm in series [2] was found to be 59 °C.
With GACAGCGCGAAAGCGGTC (((..(((....)))))), the folding enthalpy in series [1] is -11.4 kcal/mol. The Tm in series [2] was found to be 41.8 °C.
In the same order, the values of GAGAATCCGAAAGGACTC (((..(((....)))))) are -16 kcal/mol and 27.7 °C.
In the same order, the values of GATCTGCAGCAGATC ((((((...)))))) are -35 kcal/mol and 49.2 °C.
In the same order, the values of GCGGCGCCCGC ((((...)))) are -15.9 kcal/mol and 60.9 °C.
Regarding GATCCGGCCTCGGATC ((((((....)))))), the folding enthalpy in series [1] was -42.1 kcal/mol. Besides, the Tm in series [2] was determined as 58.7 °C.
GCGAGTGGAAACGCTCGC (((((.(....).))))): the folding enthalpy in series [1] was -46 kcal/mol. Also, the Tm in series [2] was 64 °C.
In the same order, the values of GTGGGGTCGAAAGACCAC (((..(((....)))))) are -19.2 kcal/mol and 63.1 °C.
Turning to GACACCGAAAGGTATGTC ((((((....)))..))), the folding enthalpy in series [1] is -19.6 kcal/mol. The Tm in series [2] was found to be 39.2 °C.
GCAATGCGAAAGCCCTGC (((..((....))..))): the folding enthalpy in series [1] is -10.3 kcal/mol. In series [2], the Tm came out at 28.4 °C.
In the same order, the values of GCCTGGCGAAAGCTGGGC (((..((....))..))) are -28.2 kcal/mol and 64.4 °C.
The like results for GACAGGGGAAACCCTATC ((.((((....)))).)) were, in that order, -12.8 kcal/mol and 28 °C.
The like results for GATCATGAAGATGATC ((((((....)))))) were, in that order, -34.9 kcal/mol and 50.3 °C.
Take GGACCCGAAAGGGATCC ((((((....))).))): the folding enthalpy in series [1] was -20.8 kcal/mol. Further, the Tm in series [2] came to 54.2 °C.
As to GTGGGCGGAAACGCTCAC (((.(((....))).))), in series [1], the folding enthalpy was -34.3 kcal/mol. Further, the Tm in series [2] worked out at 59.6 °C.
For the sequence GTCTGGCCGAAAGGCGAC (((..(((....)))))), the folding enthalpy in series [1] is -15.7 kcal/mol. The Tm in series [2] came to 43.9 °C.
As for GCGTCTGTACGC ((((....)))), the folding enthalpy in series [1] was -26.2 kcal/mol. Besides, the Tm in series [2] worked out at 53.3 °C.
Turning to GATCTGCTGGCAGATC ((((((....)))))), in series [1], the folding enthalpy is -43.6 kcal/mol. Besides, the Tm in series [2] turned out to be 62.5 °C.
The like results for GGCGACGAAAGTCACGCC ((((((....)))..))) were, in that order, -27.4 kcal/mol and 54.1 °C.
In the same order, the values of GGGAGCGAAAGCTCGCCC ((((((....)))..))) are -11.6 kcal/mol and 52.7 °C.
In the same order, the values of GAGAGTGGAAACACCCTC (((.(((....))).))) are -26.8 kcal/mol and 36 °C.
In the case of GTGGTTGGAAACAGCCAC ((((.((....)).)))), the folding enthalpy in series [1] is -44.1 kcal/mol. In addition, the Tm in series [2] turned out to be 52.4 °C.
Consider GTCGCTGCGAAAGCAGAC (((..(((....)))))), for which the folding enthalpy in series [1] was -10 kcal/mol. Further, the Tm in series [2] came to 38.5 °C.
The like results for CGTTACGGAAACGTGACG (((.(((....))).))) were, in that order, -52.2 kcal/mol and 51.5 °C.
As for GATCAGACCCTGATC ((((((...)))))), the folding enthalpy in series [1] is -33.4 kcal/mol. In addition, in series [2], the Tm stood at 47.7 °C.
